Laboratory results: the EternaBench riboswitch data

System: MS2 coat protein
Assay: apparent Kd, MS2 coat protein; higher = weaker binding; RNA-MaP array; FMN 200 µM where present
Outline: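 Green signal was scaled to red-channel RNA signal and control-cluster median Fmax, and the apparent Kd was taken as the median of filtered per-cluster binding-curve fits. The binding series used SNAP-549-labelled MS2 coat protein from 0.7 or 1.5 nM, doubling to 3 µM, on designs transcribed by stalled E. coli RNA polymerase on Illumina sequencing-chip clusters. Each series ran without and then with constant ligand in 100 mM Tris-HCl pH 7.5, 80 mM KCl, 4 mM MgCl2, BSA, DTT, yeast tRNA and Tween-20.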

[1] = designed as: OFF switch for flavin mononucleotide, no ligand
[2] = ligand present: flavin mononucleotide, designed as: OFF switch for flavin mononucleotide
[3] = designed as: ON switch for flavin mononucleotide, no ligand
[4] = ligand present: flavin mononucleotide, designed as: ON switch for flavin mononucleotide

Row | Sequence | apparent Kd [1] | apparent Kd [2] | apparent Kd [3] | apparent Kd [4]
1 | UAGGUGUGAGGAUAUGGUAAAGAUAAGAUGAUGAAAGAACUCCAGAAGGCACAUGAGGAUCACCCAUGUAGAUG | 28 nM | 70.8 nM |  | 
2 | AGUGCGAUGGGAGGAUAUCAUGGUCUAAUUAAUAAAAGGAUCACAUGAGGAUCACCCAUGUGUCAUGAGAAGGCCCUCGAGACC |  |  | 74.2 nM | 11.2 nM
3 | UGAUAGGACAGAGGAUAUACAGAUAGGAUCUACUAUCAAACAAUCCUGACAUGAGGAUCACCCAUGUAGAAGGCUGUCCUAUCU | 22.5 nM | 86.5 nM |  | 
4 | CGAGAUCUUGAGAAGGCAUAAUAUAUAAUACCACAUGUUUACAUGAGGAUCACCCAUGUUACCUAUGAGGAUAUCAGGAUUUCG | 18.5 nM | 16.1 nM |  | 
5 | AUUCUAAUAGCAGGAUAUCCCAGUAUCCUAAGUCAAAAGUUUUUGACAUGAGGAUCACCCAUGUGGGAGAAGGGCUCUGGAUAA | 111 nM | 65.8 nM |  | 
6 | AGUAGAUCAGGAUAUACGUAAAUGGUAAUUAUGUAACUUCUACAUGAGGAUCACCCAUGUAGAAGGGAUCUACA | 13.6 nM | 13.4 nM |  | 
7 | UUGAUAAGGAGAGGAUAUGGACAUGAGGAUCACCCAUGUACAUGGGAAUAUAUACUGAAUUUUUACUAGAAGGCUUACAUAUUU | 14.7 nM | 13 nM |  | 
8 | CCAGCGUAUGUGAGGAUAUGCUGGUCCUUGGAUCAGCAGAAGGCACAUGAGGAUCACCCAUGUGAUGACGUUGG | 50.9 nM | 287 nM |  | 
9 | CGCUCACAUGAGGAUCACCCAUGUCCUAGGAGGUCAGGAUAUAGCUCGCAUGCGUUGAGGCUAGAAGGGACAGCUG |  |  | 259 nM | 74.7 nM
10 | UUAAAUCAUGUAGGAUAUGCAUGGCGAAGCUACGCAGAAGGACAUGAGGAUCACCCAUGUGCUAGCGUCUGAGUACAGAUGCAA | 39.3 nM | 259 nM |  | 
11 | ACAUGAUCAGGAUAUACAUGAGGAUCACCCAUGUAAAUCAAAAAAAAACUUUCUUUAUGUAGAAGGGAUCUUGU | 14.4 nM | 15.5 nM |  | 
12 | GGGUACUAGGGAGGAUAUGGGAAGAUACAUGAGGAUCACCCAUGUUUAAGAAUGCCGAGAGGCAACUAGAAGGCCCUAGUACCU |  |  | 428 nM | 19.7 nM
13 | AAUGAUUGAUGAGGAUAUUGUGGUGAAACACGACGAGAAGGCAUAUGUCACAUGAGGAUCACCCAUGUGAGCUUUGUGGAUAUA | 25 nM | 28.9 nM |  | 
14 | AGCUAGUCAGGAUAUACGAACAUGUCAAAAGACGAGAACGGACAUGAGGAUCACCCAUGUAGAAGGGACUAGCA | 55 nM | 325 nM |  | 
15 | UGGUAACAUGAGGAUCACCCAUGUCAGGAUAUCAGUAAGAAUAGAUGAGAGUAGAAGAUGAGAAGGGACUAUAU | 29.4 nM | 24.4 nM |  | 
16 | UUACUCAUGUAAGGAUAUGCAGCCGUUUCGGCUGCAGAAGGUACUAUAAUACAUGAGGAUCACCCAUGUCUUUUUAAAUUUUAC |  |  | 109 nM | 35.2 nM
17 | AGAAACUACGAGAAGGACAUGUAAAAUGCCGCAAACAUGAGGAUCACCCAUGUAGGAUAUCGUAGUUUCAGGAUCGUGAGAUCA | 6.59 nM | 18.1 nM |  | 
18 | GUGUACGGAGGAUAUAUGUGGGCAGCAUACGCUGCAGCUUCACAUGAGGAUCACCCAUGUAGAAGGCUGUGCAC | 23.2 nM | 131 nM |  | 
19 | CUGUUAUAGGUCCAGAAUUACAACAUGAGGAUCACCCAUGUGCAGGAUAUCGAGUUAAUUUUCAACGAGAAGGGCAUAGUCACG | 35.9 nM | 67.6 nM |  | 
20 | AAAAAACAUGAGGAUCACCCAUGUGAGGAUAUGCGAAAAAAAAAAAAAAAAAAAAAAAGUAGAAGGCACAAAAA | 48.5 nM | 173 nM |  | 
21 | UAAUAAUAAUAAUAAUGGACUGAUACAUGAGGAUCACCCAUGUAGGAUAUGCAGUGGAAUACACUGCAGAAGGACAUACAGUCC | 16.6 nM | 17.2 nM |  | 
22 | AUUUUGUCAGGAUAUGAGUAGUAGGAUGAGAGUGCUACUACUUAGAAGGGACAUGAGGAUCACCCAUGUCUUCC | 14.2 nM | 16.7 nM |  | 
23 | UGUACCGUUGGAACGCGUCGAGUACAUGAGGAUCACCCAUGUCAGGAUAUGUGGCGGAAGGUAGCACAGAAGGGACAUAGAAAA | 30.1 nM | 86.7 nM |  | 
24 | CGUAUUAUUCAGAAGGCACUUCUCAUGUUACAUGAGGAUCACCCAUGUUUGUGAGGAUAUGAAUAUAGUUGUUGGUGUAUUAUA | 7.25 nM | 8.59 nM |  | 
25 | AAAGCAAUGUCAUGCUCACCGGACAGAAGGCAAUGUGGGCAGCCCGACAUGAGGAUCACCCAUGUUGAGGAUAUGUCCCGUCCU | 2.53 nM | 2.54 nM |  | 
26 | AUCUUGAGAGGAUAUACAUGAGGAUCACCCAUGUUGCUAACACCAUGCGGUCAUUUGCGUAGAAGGCUCAUCCG | 26.2 nM | 104 nM |  | 
27 | AGAUUUGUACAUGAGGAUCACCCAUGUUAAUAGGUGGUAGUCAGAAGGCAUUGAUAGAGUUUUAAUGAGGAUAUGAAUAUACAG |  |  | 267 nM | 126 nM
28 | AAAACAUGAGGAUCACCCAUGUAAAGAUCAAUUAAAAUGAGUGAGGAUAUACUAAAUUAUUUAUAGUAGAAGGCACUGGGUACA |  |  | 25 nM | 26.3 nM

Row | Sequence | apparent Kd [1] | apparent Kd [2] | apparent Kd [3] | apparent Kd [4]
29 | GCCAUCGCGUGAGGAUAUGCUCCGGUUUCCGGAGCAGAAGGCAUGUCAUAAGACAUGAGGAUCACCCAUGUAGUCAAGAUGGCA |  |  | 270 nM | 11.4 nM
30 | AAAACAUGAGGAUCACCCAUGUAUAGAGCGGUUAAUAAAGGUGAGGAUAUACUAAAUUUUAUAUAGUAGAAGGCACUGGGUACU |  |  | 26.7 nM | 30.5 nM
31 | ACAUGAGGAUCACCCAUGUUAUCCGGGACUUCAAUUGUUUCUAGAAGGCUGUUUGCUUGUUAGUCAGAGGAUAUAGAAUCAAAU | 10.2 nM | 10.1 nM |  | 
32 | GAUUUGUGACAAUUACAUGAGGAUCACCCAUGUUGUAGUAUGCAGGAUAUGUGGUAUAUUAUUUAACAGAAGGGCAAUAAUUUU |  |  | 98 nM | 46.4 nM
33 | UUAUUGUGAGGAUAUCAGGUGUGCUAGCGUACUGGUACAUCUGAGAAGGCACAUGAGGAUCACCCAUGUUCCUU | 14.3 nM | 37.3 nM |  | 
34 | UGUUGUAUUACAGGAUAUCUAUUAUGUUUAUUUAGAGAAGGGUAUUCACAUGAGGAUCACCCAUGUAUAUACGAGGAAGUUGUG |  |  | 54.8 nM | 56.2 nM
35 | AGAUAGAUAGCGAUAUGAUCGAGAGAUCAUGUCGCUAAAUUUAGAAGGACAUGAGGAUCACCCAUGUAGGAUAUGGGUAUAGAA |  |  | 404 nM | 149 nM
36 | AUAUUUAUUUAGAAGGACAUGAGGAUCACCCAUGUCGCUGGGCCCGGGAAACCGGGCCCGGCCAUGUAGGAUAUAGAUAGAUAU | 8.53 nM | 9.17 nM |  | 
37 | GAUCCACAUGAGGAUCACCCAUGUGAGGAUAUGUUGUUAGCUUUUUGCCGUAAGCCAUAUAGAAGGCACGGGUG | 20.1 nM | 22.3 nM |  | 
38 | GUGGUCUGACAUGAGGAUCACCCAUGUGGAAUAAAUACGGGUUAGGAUAUCUUGAGGAUCACCCAAGAGAAGGGAUCGAUUGUU |  |  | 52.8 nM | 45 nM
39 | GUUAAACAUGAGGAUCACCCAUGUAAGGAUAUGCUGCGGUCGCGCUGACGUGACUGCAGCAGAAGGUACAAAUG | 105 nM | 66.9 nM |  | 
40 | UCCUUGGUACAGAAGGACCGAGCUCCGUAGCAGGUAGGAUAUGUACAUGAGGAUCACCCAUGUCAGCGGUAAUUGCCAGUAUAC | 54.6 nM | 27.7 nM |  | 
41 | CACAGGGCAGGAUAUACGAACAUGUCGCCAGAUGUCAUGGUACAUGAGGAUCACCCAUGUAGAAGGGCGUUGAU | 50.5 nM | 52.8 nM |  | 
42 | UCCGAGUGAGGAUAUUGGAGUUGGUGCACUGCACAUAGGGUUAAGAAGGCACAUGAGGAUCACCCAUGUUACGU | 41.3 nM | 40.9 nM |  | 
43 | CGAUAUGAUAGAGGAUAUGUUUAACAUGAGGAUCACCCAUGUGACAUGGGAUUAAUAUAUAACUUACAGAAGGCUAUUCAAUCG | 34.4 nM | 52.4 nM |  | 
44 | UAUUAAUGCAAGGAUAUGCUAUUAAUUUAUUUUGCAGAAGGUGCAACAUGAGGAUCACCCAUGUUGGAGGGUAU | 22 nM | 34.3 nM |  | 
45 | AUGACCUCAGUCAGGAUAUCGGCGCGGUGACGACUCGAGAAGGGACAUGAGGAUCACCCAUGUCUCGAUUAUAG | 15.4 nM | 22.2 nM |  | 
46 | UGGAACGUGUCAGGAUAUACAUGAGGAUCACCCAUGUAUAGGAAAUAGGCAGGGUCUCUUGCAUAGUAGAAGGGACGCGAUUGC | 6.58 nM | 7.75 nM |  | 
47 | GCCAUCGCAUGAGGAUAUGCUCCGGUUUCCGGAGCAGAAGGCAUGUAAUAAAACAUGAGGAUCACCCAUGUAGUUAAGAUGGCA |  |  | 7.94 nM | 6 nM
48 | ACAAGAUCAGGAUAUACAUGAGGAUCACCCAUGUUUAUCAAAAAGGGACUUUCUUUAUGUAGAAGGGAUCUUGU | 72.8 nM | 70.1 nM |  | 
49 | GCCAGGCAUGUAGGAUAUCCAUUGCGUCGCGAUGGAGAAGGGCAACACACAUGAGGAUCACCCAUGUGGUCACCCAUGUCGUGU | 217 nM | 225 nM |  | 
50 | AACGCGUCAGGAUAUGCCAUAAAUUACCUAGUACGACCAUAGCAGAAGGGACAUGAGGAUCACCCAUGUGGGUA | 92 nM | 67.6 nM |  | 
51 | UGGCUGAGUCGAGGAUAUGAUCUUCAUAUAUAUACAUGAGGAUCACCCAUGUAUAAUUACAUGGAUCAGAAGGCGACUCAGCCA |  |  | 31.6 nM | 11.5 nM
52 | UAUAUAUAGGCAGGAUAUACAUGAAUAUAUAUGAUGUAGUAUGAUGUAACAUGAGGAUCACCCAUGUAGAAGGGCCAAUAUAUA | 48 nM | 152 nM |  | 
53 | AGGUGACAUGAGGAUCACCCAUGUAAGGAUAUACGGUUAGUGGAGAGAGGGAAAAGAGGUAGAAGGUACGGAGC | 266 nM | 142 nM |  | 
54 | GUAGCAUACCGAGGAUAUCUAUAUAAUAAACAAACAUGAGGAUCACCCAUGUGGCGAAAGCCAAGGGAGAAGGCGGAAUGCUAC |  |  | 35.6 nM | 22.1 nM
55 | AUUUCAGUCAGAGGAUAUUGUUUAUCUCUAUUGCAAGAAGGCUGAUCUUACUACCCACUUAUGAAACAUGAGGAUCACCCAUGU |  |  | 20.8 nM | 16.8 nM
